# NPY-Y1 antag: NPY-Y1 (human) receptor antagonism. P25929. hit rate 1% among 200,000. HEK293-CNG Y1 cells, membrane potential fluorescence; NPY at EC95, then isoproterenol. inhibition, % at 3.6 µM. AID 1040;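 active means inhibition above the campaign mean inhibition of all tested compounds plus 3 SD, cut at about 20% in these data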;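 further: 0% = DMSO wells given NPY plus isoproterenol and 100% = isoproterenol alone without NPY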
#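 Material: HEK293 Y1/CNG channel cell line; also added: NPY (25 nM), isoproterenol (1 µM), Ro 20-1724 (25 µM); doses: one concentration, 3.6 µM, in 0.4% DMSO; schedule: compound incubation 1 h at room temperature, readout 45 min post-stimulation; technique: membrane potential fluorescence; measure: fluorescence ratio normalized to % inhibition between controls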
# NPY Y2 blocker: NPY-Y2 (human) receptor antagonism. P49146. NPY-Y2 expressing cells, antagonist mode. inhibition, % at 2.7 µM. hit rate 0.99% among 140,000. AID 793; in the data active means inhibition above about 17%;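 further: 0% = vehicle with agonist challenge and 100% = reference antagonist with challenge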
# Target sequence (P49146 whole entry, looked up): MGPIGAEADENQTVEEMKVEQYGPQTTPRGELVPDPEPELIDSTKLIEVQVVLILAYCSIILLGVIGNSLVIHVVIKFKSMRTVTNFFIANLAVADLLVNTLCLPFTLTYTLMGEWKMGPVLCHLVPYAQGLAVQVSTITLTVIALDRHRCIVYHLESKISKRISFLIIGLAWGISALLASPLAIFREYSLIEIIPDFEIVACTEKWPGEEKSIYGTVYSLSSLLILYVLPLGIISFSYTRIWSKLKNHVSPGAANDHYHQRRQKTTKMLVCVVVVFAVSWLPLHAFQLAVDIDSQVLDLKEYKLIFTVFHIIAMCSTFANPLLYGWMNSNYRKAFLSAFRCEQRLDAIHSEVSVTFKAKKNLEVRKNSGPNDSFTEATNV
# NPY2 pot ag: potentiators or agonists of human neuropeptide Y receptor Y2. activation, % at 3.6 µM. P49146. hit rate 0.45% among 220,000. cells expressing NPY-Y2, potentiator/agonist read-out. AID 1359; in the data active means activation above about 27%;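 further: cells stimulated with NPY near EC25 plus isoproterenol at EC100; 0% = vehicle plus submaximal agonist and 100% = vehicle plus saturating agonist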
# NPY-Y1 PAM-ag: potentiators or agonists of human neuropeptide Y receptor Y1; hit rate 0.37% among 220,000; activation, % at 3.6 µM; P25929; NPY-Y1 expressing cells, potentiator/agonist activation; in the data active means activation above about 33%, passing the limit was not always enough;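 further: cells stimulated with NPY at EC10 then isoproterenol at EC100; 0% = low agonist plus stimulus and 100% = saturating agonist plus stimulus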
# NPY-Y1 antag ct: antagonizes human NPY-Y1, counter-screen to NPY-Y2 antagonists; shares compounds with NPY Y2 blocker; cell-based NPY-Y1 antagonism counterscreen; hit rate 19% among 710; inhibition, % at 3.6 µM; in the data active means inhibition above about 20%;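 further: cells challenged with NPY then isoproterenol with cAMP sensed through a CNG channel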
# NPY-Y2 ant conf: human NPY-Y2 antagonism, confirmation; HEK293 NPY-Y2 CNG channel, membrane potential fluorescence; hit rate 32% among 710; shares compounds with NPY Y2 blocker; AID 1257; inhibition, % at 2.8 µM;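 active means mean inhibition of triplicate wells above the hit cutoff set in the primary screen, cut at about 17% in these data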;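 further: 0% = DMSO with NPY challenge and 100% = BIIE0246 high control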
# Numbers without * were called inactive; · = no result shown. Most compounds without a hit are left out; they make up all but 1.8% or so of the library.
SMILES,NPY-Y1 antag,NPY Y2 blocker,NPY2 pot ag,NPY-Y1 PAM-ag,NPY-Y1 antag ct,NPY-Y2 ant conf
CCCCNC(=O)CN1C(=O)C(CC)Oc2ccc(Cl)cc21 (configuration not stated),17,22*,-23,-28,7,7
CN(/N=C/c1ccncc1)C1=NS(=O)(=O)c2ccccc21,4,21*,4,25,2,1
C=CCOc1ccc2ccccc2c1/C=N/O,17,20*,-7,-29,7,7
Cc1cc(C)n(CCCN2C(=O)c3cccc4cccc(c34)C2=O)n1,-2,·,6,8,·,·
Fc1ccc(COc2ccc(/C=N/n3cnnc3)cc2)cc1,4,1,-16,16,·,·
Cc1ccc(-c2nnc(/C=C/c3ccccc3)o2)cc1,6,20*,-9,-10,7,10
Cc1ccccc1NC(=O)C1CCCN1S(=O)(=O)c1cccc2cccnc12 (configuration not stated),5,2,4,9,·,·
Cc1cc(C(F)(F)F)nc(SCC(=O)c2cccc([N+](=O)[O-])c2)n1,0,19*,5,-5,3,5
CC(C)c1ccc(-c2nnn(CCC#N)n2)cc1,2,·,-10,1,·,·
COc1cc(/C=C2\SC(=Nc3c(C)n(C)n(-c4ccccc4)c3=O)NC2=O)ccc1O,20*,31*,-6,-28,48*,74*
Cc1cccc(C)c1NC(=O)C(c1ccc(Cl)cc1Cl)N1CCCCC1 (configuration not stated),7,8,-11,-52,·,·
Cc1cc(C)cc(NC(=O)c2cnn(-c3ccccc3)c2C2CCNCC2)c1,1,·,-6,2,·,·
O=C(Nc1cccc2ccccc12)c1cc2c(cc1Br)OCO2,·,·,-6,5,·,·
Nc1nc(CN2CCC(Cc3ccccc3)CC2)nc(Nc2ccccc2)n1,13,19*,-7,-46,16,15
CC1(C)Cc2ccccc2-c2nnc(SCc3ccccc3)n21,10,17*,-8,-40,6,3
COc1ccc(C[C@H]2CN3C(=NC[C@@H]3C(C)C)N2CCNC(=O)CCC2CCCCC2)cc1,3,·,-3,-1,·,·
CCOc1ccccc1C(=O)N(Cc1ccccc1)Cc1cc2cc3c(cc2[nH]c1=O)OCCO3,-1,3,-8,5,·,·
O=C(CCc1nc(-c2ccccc2)c(-c2ccccc2)o1)OCc1ccc(Cl)cc1,17,13,-17,-34,·,·
CCNc1cc(Cl)nc(SC)n1,7,25*,4,7,-1,1
Brc1cccc(CNc2nc3ccccc3n2CCN2CCCCC2)c1,·,·,-11,0,·,·
O=C(CCc1nc(-c2ccccc2)c(-c2ccccc2)o1)OCc1ccc(Br)cc1,5,18*,-16,-8,12,20*
Cc1ccc(SCCNC(=O)/C=C/c2ccc(Cl)cc2)cc1,9,19*,-1,-23,29*,39*
CCOc1ccc2c(c1)/C(=N/N1C(=O)c3ccccc3C1=O)C(=O)N2,0,·,-9,4,·,·
O=C(O)C1C(c2ccccc2)C(C(=O)OCc2ccco2)C1c1ccccc1 (configuration not stated),7,0,7,-3,·,·
CCC(=O)N1CCN(c2ccc(Cl)cc2NC(=O)Cc2ccccc2)CC1,19,21*,10,-10,12,15
SMILES,NPY-Y1 antag,NPY Y2 blocker,NPY2 pot ag,NPY-Y1 PAM-ag,NPY-Y1 antag ct,NPY-Y2 ant conf
CCOC(=O)C1=C(Nc2ccc(OC)cc2)OCC1=O,·,·,-8,-12,·,·
CCCn1c(=O)c2ccccc2n2c(SCCOc3ccc(C)cc3)nnc12,8,20*,-13,-20,15,11
Cc1[nH]c2ccccc2c1/C=N/NC(=O)c1cc(C(C)C)[nH]n1,·,·,-1,13,·,·
CCOC(=O)c1cc(C(=O)OCC)c2cc(Br)ccc2n1,12,12,-46,-46,·,·
COc1ccc(/C=N/NC(=O)c2nc(-c3ccccc3)cc(-c3ccccc3)n2)cc1,2,20*,-57,-53,22*,27*
O=C(COC(=O)Cc1ccc(Cl)cc1)Nc1ccccc1-c1ccccc1,5,5,-14,-24,·,·
CSc1nc(-c2ccco2)nn1S(=O)(=O)c1ccc(C)cc1,8,1,3,-20,·,·
CC1(C)CC2CC(C)(CN2C(=O)COc2cccc3ccccc23)C1 (configuration not stated),6,17*,14,-8,5,6
O=C1c2ccccc2NC(c2ccc(Cl)cc2Cl)N1Cc1ccccc1 (configuration not stated),14,28*,-16,-12,6,11
CC1(C)[C@H]2CC[C@]1(C)[C@@H](OC(=O)C[N+]1(C)CCOCC1)C2,·,·,17,17,·,·
COc1ccc(OC)c(C2C(C#N)=C(N)Oc3cc(N)ccc32)c1 (configuration not stated),2,3,-3,-3,·,·
O=C(/C=C/Nc1ccc(Oc2ccccc2Cl)cc1)c1ccco1,9,·,4,-10,·,·
Cc1ccc2nc(Cl)c(CN(Cc3cccs3)C(=O)C3CC3)cc2c1,18,19*,-12,-39,15,12
CCN1C(=O)/C(=C\c2nc3ccccc3c(=O)n2-c2ccccc2)c2ccccc21,5,0,-5,-27,·,·
CCOC(=O)c1c(NC(=O)CSC2=NN3CCCC(=O)N=C3S2)sc2c1CCCCC2,3,19*,7,0,25*,43*
C=CCN1CC2(c3ccccc3)CN(CC=C)CC(c3ccccc3)(C1)C2=O,7,·,-27,9,·,·
CC(C)CNC1=C(C(=S)Nc2ccccc2)C(=O)CC(C)(C)C1,-3,-2,8,21,·,·
CC(C)C(C)NC(=O)COC(=O)c1cccc(C(=O)OCC(=O)NC(C)C(C)C)n1 (configuration not stated),-3,·,-10,2,·,·
CCN(CC)S(=O)(=O)c1ccc(/C=C/C(=O)OCC#N)cc1,-5,·,2,7,·,·
CC(C)c1nn2c(N)c(/C=C3\C=Nc4ccccc43)c(=O)nc2s1,·,·,11,9,·,·
CC(=O)N(C)c1ccc(NC(=O)Nc2ccc(C)c(C)c2)cc1,-4,·,0,11,·,·
COCCN(C(=O)Cn1nnc2ccccc21)C(C(=O)NC1CCCCC1)c1ccc(OC)cc1OC (configuration not stated),20,19*,-53,-95,18,17
S=C(c1ccc2c(c1)OCO2)N1CCOCC1,·,·,-3,10,·,·
OCC1CCCN(c2nc(CN3CCCCC3)nc3scc(-c4ccccc4)c23)C1 (configuration not stated),17,23*,4,-21,18,17
COc1cc(/C=C/C(=O)OCC(=O)NC2CCS(=O)(=O)C2)ccc1O (configuration not stated),-1,-1,-1,0,·,·
O=C1C2CC=C(Cl)CC2C(=O)N1CC1Cc2ccccc2CO1 (configuration not stated),11,28*,-26,-5,9,23*

# Source: PubChem
